Scp-1 inhibitor – Scp-1 phosphatase inhibitors, primary screen, biochemical, colorimetric, uHTS; Carboxy-terminal domain RNA polymerase II polypeptide A small phosphatase 1 (Homo …; Recombinant Scp1, phosphopeptide, malachite green phosphate absorbance; inhibition, % at 20 µM; actives 0.88% (n = 340,000); AID 493091, 2011;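 active = inhibition above about 50% at 20 µM, limit read from the data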;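 also: plate controls were DMSO wells with enzyme for no effect and wells lacking enzyme for full effect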
Target sequence (Q9GZU7 76-261 limits assumed): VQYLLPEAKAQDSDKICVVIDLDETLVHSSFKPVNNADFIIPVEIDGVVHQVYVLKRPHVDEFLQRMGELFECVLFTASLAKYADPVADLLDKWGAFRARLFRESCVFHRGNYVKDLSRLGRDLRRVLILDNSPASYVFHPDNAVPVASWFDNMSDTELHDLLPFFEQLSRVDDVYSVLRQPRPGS
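Times: enzyme reaction 45 min at room temperature, colour 5 min, stabilisation 30 min. Material: SCP-1 catalytic fragment, aa 76-261. Medium: Acidic Tris acetate buffer with magnesium and detergent. Signal: colorimetric free-phosphate detection, absorbance 630 nm. Read-out basis: % inhibition of SCP-1 phosphate liberation. Reagent: Phosphorylated 17-residue peptide substrate.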
STEP inh – STEP phosphatase inhibitors, primary screen, biochemical, fluorescence intensity, uHTS; Tyrosine-protein phosphatase non-receptor type 5 (Homo sapiens), P54829; recombinant STEP, OMFP fluorogenic substrate; inhibition, % at 20 µM; actives 0.25% (n = 360,000);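 active = inhibition at 20 µM, scaled per plate between control wells, above about 37%, limit read from the data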;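 also: 0% = DMSO with enzyme and substrate and 100% = substrate only without enzyme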
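Test system: STEP tyrosine phosphatase / Reagent: OMFP at 25 µM / Doses: 20 µM, 1% DMSO / Read-out: percent inhibition scaled to no-enzyme and uninhibited-enzyme controls, plate-pattern corrected / Detection: FITC-channel fluorescence of OMFP product / Medium: Bis-Tris buffer pH 6.0, 2.5 mM DTT, 0.005% Tween 20 / Schedule: 20 min at room temperature, dark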
DSG3 Ab inh – inhibitors of pemphigus antibody binding to DSG3, primary screen, biochemical, bead-based, flow cytometry, scFv-GFP; binding (percent of control), % at 10 µM; actives 0.48% (n = 310,000); DSG3-coupled beads, scFv-anti-DSG3-GFP binding; stronger effect = lower value; Desmoglein-3 (Homo sapiens), P32926;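 active = binding more than 3 SD below its plate's average and above zero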;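 also: hits lower antibody fragment binding to DSG3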
LMPTP inh – LMPTP phosphatase inhibitors, primary screen, biochemical, fluorescence intensity, uHTS; recombinant LMPTP-A, OMFP fluorogenic substrate; inhibition, % at 20 µM; actives 0.22% (n = 360,000);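 active = compounds that cut the enzyme signal by at least half of the control window in the single-dose screen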;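 also: plate controls were DMSO wells with enzyme plus substrate for no effect and substrate without enzyme for full effect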
Target sequence (P24666 whole entry, looked up): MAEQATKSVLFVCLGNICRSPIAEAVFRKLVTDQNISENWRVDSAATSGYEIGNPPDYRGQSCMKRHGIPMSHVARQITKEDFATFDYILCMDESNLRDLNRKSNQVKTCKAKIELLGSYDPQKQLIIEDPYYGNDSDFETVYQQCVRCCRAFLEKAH
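test system = LMPTP-A | amount = 0.625 nM LMPTP-A final | reagent = fluorogenic phosphatase substrate OMFP at 400 µM final | incubation = 50 min at room temperature | benchmarks = no-enzyme low control, uninhibited high control | medium = Bis-Tris pH 6.0, DTT, detergent | signal = fluorescence intensity of OMFP turnover product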
SUMO1 PPI mod – modulators of SUMO1 protein-protein interactions, primary screen, biochemical, uHTS; SUMO1 binding to a labelled peptide, TR-FRET, 1 h; inhibition, % at 20 µM; actives 0.33% (n = 360,000); Small ubiquitin-related modifier 1 (Homo sapiens), P63165; in the data active = inhibition above about 37%
Target sequence (P63165 whole entry, looked up): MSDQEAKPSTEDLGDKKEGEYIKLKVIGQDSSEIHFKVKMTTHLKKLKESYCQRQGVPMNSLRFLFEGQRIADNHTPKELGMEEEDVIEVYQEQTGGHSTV
* marks the source's active call; other numbers are inactive results; nt = not tested or not shown. Sampled rows, rich in hits. Any-hit rate of the full collection: about 1.7%.

SMILES	Scp-1 inhibitor	STEP inh	DSG3 Ab inh	LMPTP inh	SUMO1 PPI mod
CCOc1cc(/C=C2\C(=O)N(c3ccc(C(N)=O)cc3)N=C2C)ccc1OC(=O)c1cccs1	22.1	31.8	94.8	17.9	74.5*
Cc1nc2ccccc2c2oc(C(=O)N3CCN(c4ccc([N+](=O)[O-])cc4)CC3)cc12	3.4	0.0	94.9	4.8	50.4*
COC(=O)c1ccc(Sc2ccc(C)cc2)c(N)c1	-4.1	5.5	85.6	1.6	-1.1
CCCCN(C(=O)c1cc(-c2ccco2)nc2ccccc12)c1c(N)n(CCCC)c(=O)[nH]c1=O	nt	2.1	90.8	13.3	1.2
CN(C)c1ccc(C(=O)C=Cc2ccc([N+](=O)[O-])cc2)cc1	nt	11.5	104.1	54.9*	-13.6
Nc1nc(Cl)cc(Oc2ccc([N+](=O)[O-])cc2)n1	-4.2	-0.3	55.2*	1.0	-23.7
CC(C)(C)c1ccc(C(=O)N2CCN(CCNC(=O)C(=O)NCc3ccc(Cl)cc3)CC2)cc1	2.4	2.2	95.8*	1.6	-2.7
CCn1nnnc1NCc1ccc(N2CCCC2)cc1	-1.5	4.3	110.2	60.2*	-0.4
CCn1c(C)[n+](CC(O)COCC2CC=CCC2)c2ccccc21 (stereo not given)	86.5*	-3.0	105.3	-0.3	-0.3
CCc1ccc(NC(=O)NCc2ccc3c(c2)OCO3)cc1	-5.0	-0.3	105.2	-0.7	8.0
CCCCn1c(N)c(S(=O)(=O)c2ccc(C)cc2)c2nc3ccccc3nc21	3.0	-2.7	80.7	5.0	39.4*
Cc1ccc(-n2ncc3c(=O)[nH]c(SCC(=O)N4CCOCC4)nc32)cc1	-4.8	-1.2	94.4	-2.4	5.5
C/C(=N\NC(=O)Cc1ccccc1)c1cccs1	-2.6	3.1	77.6*	1.0	-2.2
Nc1ccc(NC(=O)c2ccc(C(=O)Nc3ccc(N)cc3)cc2)cc1	-9.8	39.2	95.6	6.5	59.4*
CC1CCN(c2nc3ccc(C(=O)N4CCN(Cc5ccc6c(c5)OCO6)CC4)cc3s2)CC1	-12.2	-2.6	103.7	-0.4	4.4
c1cc(CNCCN2CCNCC2)ccn1	-1.0	0.7	58.0*	-6.1	-9.9
COc1cccc2c1C(=O)c1c(O)c3c(c(O)c1C2=O)C[C@@](O)(C(=O)CO)C[C@@H]3O[C@H]1C[C@H](N)[C@@H](O)[C@H](C)O1	-13.9	-4.4	88.5	13.9	97.0*
CCN(Cc1ccccc1)C(=O)C1CCN(Cc2ccc(SC)cc2)CC1	-5.4	0.1	95.0	-0.6	42.5*
CCCNS(=O)(=O)c1ccc(NC(=O)Cc2cccs2)cc1	-5.2	2.1	91.5	-1.3	-2.5
COc1ccccc1NC(=O)Cn1c2ccccc2c2nc3n(c(=O)c21)CCS3	-2.9	0.8	112.3	0.1	-6.1
COc1cc(/C=C/C(=O)OCC(=O)Nc2cc(S(=O)(=O)N3CCCC3)ccc2Cl)cc(OC)c1OC	-23.8	2.4	92.7	2.8	3.0
Brc1ccc2nc(C3CCCCC3)c(CC3CCCCC3)n2c1	nt	2.5	nt	1.7	0.8
CCOC(=O)c1c(NC(=S)NC(C)=O)sc(C)c1C	-4.8	-0.2	71.1*	-1.4	-2.0
CC1CCCN(CC(=O)Nc2ccc(S(=O)(=O)N3CCCC3)cc2)C1 (stereo not given)	6.6	-0.2	nt	0.3	0.3
NC(=O)CSc1oc(-c2ccco2)nc1S(=O)(=O)c1ccc(F)cc1	0.1	-0.2	102.1	-1.2	0.7
SMILES	Scp-1 inhibitor	STEP inh	DSG3 Ab inh	LMPTP inh	SUMO1 PPI mod
COC(=O)NNC(=O)C(c1ccccc1)c1ccccc1	-1.7	-1.2	103.7	-0.8	-7.5
Cc1ccc(C)c(N2CCN(S(=O)(=O)c3ccc4c(c3)C(C)(C)C(=O)N4C)CC2)c1	3.4	-1.8	108.0	3.6	0.4
CCN(C(=O)COC(=O)/C=C/c1ccc(F)cc1)C1CCCCC1	-1.0	-0.8	89.6	2.1	-7.5
Cc1ccc2c(nc3s/c(=C\c4ccc(-c5ccccc5C(=O)O)o4)c(=O)n32)c1C	76.2*	34.3	93.2	10.5	17.8
CCc1cccc2c(SCC(=O)NCC3CCCO3)nc(-c3ccc(F)cc3)nc12 (stereo not given)	-3.7	0.0	78.2*	-0.5	-2.6
CCC(=O)c1ccc(NC(C)=O)cc1O	-10.7	-1.4	nt	-0.1	-1.1
CC(=O)Nc1cccc(-c2csc(Nc3ccccn3)n2)c1	-9.4	-1.8	70.0*	1.2	-0.4
CCOc1cc(/C=C2\C(=O)ON=C2C)ccc1OCc1ccccc1	-17.6	0.9	105.2	-0.7	39.6*
CC(C)(C)OC(=O)N1CCCN(C(=O)Nc2ccccc2)CC1	0.1	-2.7	86.5*	-0.2	-1.5
CCn1c(C)nc2cc(C(=O)NNC(=O)CCC3CCCCC3)ccc21	1.7	2.9	62.6*	-0.8	-2.4
O=c1c2ccccc2sn1-c1ccc(F)cc1	80.8*	2.3	42.5*	-2.2	2.6
COC(=O)c1ccc(NC(=O)CCS(=O)(=O)c2ccc3c(c2)NC(=O)C(C)S3)cc1 (stereo not given)	1.1	0.0	98.8	0.9	5.9
CCOC(=O)c1c(C)[nH]c(C(=O)N/N=C/c2cc([N+](=O)[O-])ccc2O)c1C	-7.5	4.6	98.2	65.1*	-12.2
NS(=O)(=O)c1ccc(N/N=C/c2ccccc2Br)cc1	-2.0	-2.7	97.2	3.6	59.6*
CCN(C(=O)COC(=O)/C=C/c1ccco1)C1CCCCC1	72.0*	20.4	nt	6.6	-15.3
Cc1nc2nc(-c3ccco3)[nH]n2c(=O)c1Cc1ccccc1	5.4	2.2	102.9	-1.7	5.6
CCCn1cc(S(=O)(=O)c2ccc(C)cc2)c(=O)c2cc(OC)c(OC)cc21	0.3	0.2	105.4	0.2	10.4
Cc1cc(C)n2nc(C(=O)OCC(=O)Nc3cc(Cl)ccc3C)nc2n1	5.8	-3.4	110.6	-0.5	0.5
